In the RNAGym collection of RNA variant scans (doi:10.1126/science.aae0568):
This sample holds only a part of the variants without activity.

B1: tRNA (parent)
chain: GUUCCGUUGGCGUAAUGGUAACGCGUCUCCCUCCUAAGGAGAAGACUGCGGGUUCGAGUCCCGUACGGAACG

Variants of: B1
Test: yeast fitness relative to wild type (ratio to wild type); higher = fitter; tRNA-Arg(CCU), competitive growth, 37 C, YPD
Outline: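 Start and end populations of a pooled competition were compared by 100-nucleotide paired-end sequencing of gene amplicons. The Saccharomyces cerevisiae strains carried tRNA-Arg(CCU) gene variants at the native genomic locus, synthesised with a 3% per-site mutation rate at 69 sites, and competed in YPD at 37°C for 24 hours in six parallel replicates. Darwinian fitness relative to wild type was based on the change in genotype frequencies. Genotypes required ≥ 100 starting reads, and estimates < 0.5 were set to 0.5.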
GUUCCGUUGGAGUAAUGGUAACGCGUGUCCCUCCAAAGGAGAUGACUGCGGGUCCGAGUCCCGUACGGAACG gave a yeast fitness of 0.556.
GUUCCGUUGGAGUAAUGGUAACGCGUCUCCGUCCUAAGGAGAAGACUGCGGGUUCGAGUCCCGUACGGUACG showed a yeast fitness of at most 0.5.
Work on GUUCCGUUGGAGUAAUGGUAACGCGUGUCCAUCCUAAGGAGAAGACUGCGGGUUCGAGUCCCGUACGAAACG yielded a yeast fitness of at most 0.5.
In the case of GUUCCGUUGGAGUAAUGGUAACGCGUCUCCCUCCUAAGGAGAAGACUGCGGGUUCGAGUCCCGUACGGAGCG, the yeast fitness is reported as 0.774.
Work on GUUCCGUUGGAGUAAUGGUAACGCGUCUCCCUCCUAAGGAGAAGACUGCGGGUUCGAGUCCCGUACGGACCG yielded a yeast fitness of 0.593.
GUUCCGUUGGAGUAAUGGUAACGUGUCUCCCUCAUAUGGAGAAGACUGCGGGUUCGAGUCCCGUACGGAACG gave a yeast fitness of at most 0.5.
GUUCCGUUGGAGUAAUGGUAACGUGUCUCCCACCCAAGGAGAAGACUGCGGGUUCGAGUCCCGUACGGAACG gave a yeast fitness of 0.566.
Work on GUUCCGUUGGAGUAAUGGUAACGCGUCUCCCUCUUAAGGAGGAGACUGCGGGUUCGAGUCCCGUACGGAACG yielded a yeast fitness of at most 0.5.
With GUUCCGUUGGAGUAAUGGUAACGCGUGUCCCUCCUAAGGAGAAGACUGCGGGUUUGAGUCCCGUACGGAACG the yeast fitness was at most 0.5.
GUUCCGUUGGAGUAAUGGUAACGCGUCUCCCUCCUAAGGAGAAGAUUGCGGGUUCGAGUCCCGUACGGAACG showed a yeast fitness of 0.712.
For GUUCCGUUGGAGUAAUGGUAACGUGUCUCCCUCUUAAGGAGAAGACUGCGGGUUCGACUCCGGUACAGAACG, the yeast fitness was 0.544.
Variant GUUCCGUUGGAGUAAUGGUAACGCGUCUACCUCCUAAGGAGAAGACUGCGGGUUCGAGUCCCGUACGGAACG has a yeast fitness of at most 0.5.
GUUCCGUUGGAGUAAUGGUAACGCGUGUCCUUCCUAAGGAGAAGACUGCGGGUUCGAGUCCCGUACGAAACG showed a yeast fitness of at most 0.5.
GUUCCGUUGGAGUAAUGGUAACGCGUCUCGCUCCUAAGGAGAAGUCUGCGGGUUCGAGUACUGUACGGAACG gave a yeast fitness of at most 0.5.
With GUUCCGUUGGAGUAAUGGUAACGCGUCUCGCUCGUAAGGAGAAGACUGCGGGUUCGAGUCCCGUACGGAACG the yeast fitness was 0.579.
Variant GUUCCGUUGGAGUAAUGGUAACGCGUCUCCCUCGUAAGGAGAAGACUGCGGGUUCGAGUCCCGUACGGAACG has a yeast fitness of at most 0.5.
Work on GUUCCGUUGGAGUAAUGGUAACGCGUCUACCUCCUAUGGAGAAGACUGCGGGUUCGAGUCCCGUACGGAACG yielded a yeast fitness of at most 0.5.
GUUCCGUUGGAGUAAUGGUAACGCGUCUCCUUCCUAAGGAGAAGACUGCGGGAUCGAGUCCCGUUCGGAACG gave a yeast fitness of at most 0.5.
With GUUCCGUUGGAGUAAUGGUAACGCGUCUCCCUGCUAAGGAGACGACUGCGGGUUCGAGUCCCGUACGAAACG the yeast fitness was 0.61.
With GUUCCGUUGGAGUAAUGGUAACGCGUCUGCCUCCUAAGGAGAAGACUGCGGGUUCGAGUUCCGUACAGUACG the yeast fitness was at most 0.5.
Variant GUUCCGUUGGAGUAAUGGUAACGCGUCUACCUCCAAAGGAGAAGACUGCGGGUUCGAGUCCCGUGCGGAACG has a yeast fitness of at most 0.5.
In the case of GUUCCGUUGGAGUAAUGGUAACGCGUCUCCUUCCUAAGGACACGACUGCGGGUUCGAGUGCCGUACGGAACG, the yeast fitness is reported as at most 0.5.
Variant GUUCCGUUGGAGUAAUGGUAAGGCGUCUCCCUCCUAAGGAGAAGCCUGCAGGUUCGAGUCCCGUACGGAACG has a yeast fitness of 0.741.
GUUCCGUUGGAGUAAUGGUAACGUGUCUCCUUCCUAAGGAGAAGACUGCGGGUUCGAGUCCCGUACGGAACG showed a yeast fitness of 0.547.
In the case of GUUCCGUUGGAGUAAUGGUAACGCGUCUCCCUCUUAAGGAGAAGACUGCGGGCUCGAGUCCCGUACGGCACG, the yeast fitness is reported as at most 0.5.
GUUCCGUUGGAGUAAUGGUAAAGCGUCUGCCUCCUAAGGAGAAGACUGCGGGUUCGAGUCCCGUACGGAACG gave a yeast fitness of 0.545.
With GUUCCGUUGGAGUAAUGGUAACGCGUCUCCCUCCUAAGGAGAAGACUGCGGGUUCGCGUCCCGUACGGAACG the yeast fitness was 0.675.
Work on GUUCCGUUGGAGUAAUGGUAACGCGUCUCCCUCCUAAGGAGAAGACUGCGGGUUCGUGUCCCGUACGGAACG yielded a yeast fitness of at most 0.5.
GUUCCGUUGGAGUAAUGGUAACGCGUCUCUCUGCUAAGGGGAAGACUGCGGGUUCGAGUCCCGUACGGAACG showed a yeast fitness of at most 0.5.
Work on GUUCCGUUGGAGUAAUGGUAACGCGUCUCCUUCCUACGGAGAAGACUGCGCGUUGGAGUCCCGUACGGAACG yielded a yeast fitness of at most 0.5.
GUUCCGUUGGAGUAAUGGUAAAGCGUCUCCCUCCUAAGGAGAAGACUGCGGGUUCGAGUCCCGUACGGAACG gave a yeast fitness of 0.626.
With GUUCCGUUGGAGUAAUGGUAAUGCGUCUCCCUCCUAAGCAGAAGACAGCGGGUUCGAGUCCCGUACGGAACG the yeast fitness was at most 0.5.
GUUCCGUUGGAGUAAUGGUAACGCGUCUCCAUCCUAAGGAGAACACUGCGGGUUCGAGUACCGUACGGAACG gave a yeast fitness of at most 0.5.
Variant GUUCCGUUGGAGUAAUGGUAACGCGUCUCCCUCAUAAGGGGAACACUGCGGGUUCGAGUCCCGUACGGAUCG has a yeast fitness of at most 0.5.
Variant GUUCCGUUGGAGUAAUGGUAAAGCGUCUGCCUCCUAAGGAGAAGACUGCGGGUUCGAGUCCCGUACGGGACG has a yeast fitness of 0.576.
Variant GUUCCGUUGGAGUAAUGGUAACGCGUCUCCCUUCUAAGGAGAAGACUGCGGGUUCGAGUCCUGUACGGCACG has a yeast fitness of at most 0.5.
GUUCCGUUGGAGUAAUGGUAACGGGUCUCCCUCCUAAGGAGAAGACUGCGGGUUCGAGUCCCGUACGGAACG showed a yeast fitness of 0.52.
With GUUCCGUUGGAGUAAUGGUAACGCGUCUGCCUCCUAAGGAGAAAACUGCGGGUUCCAGUCCAGUACCGAACG the yeast fitness was at most 0.5.
